In ChEMBL document CHEMBL1944526, “Diamine and aminoalcohol derivatives active against Trypanosoma brucei” (Bioorg Med Chem Lett, 2012):
Calls of active or inactive are those of the source. The calls are words filed in the database; no cut-off is given here.

Tests used:
[1] = tested on: Trypanosoma brucei rhodesiense; assay: Antitrypanosomal activity against bloodstream form of Trypanosoma brucei rhodesiense EATRO3 after 72 hrs by alamar blue assay; assay type: functional, organism-based; conditions: EATRO3, 72 h
In short: (§1)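 Bloodstream-form parasites were grown in HMI-9 with 20% heat-inactivated FBS at 37 °C and 5% CO2. They were seeded at 2 × 10^3 cells/ml (T. b. rhodesiense EATRO3) or 2 × 10^4 cells/ml (T. b. gambiense ELIANE) and exposed to a compound dilution series for 72 h. Untreated cells with matching DMSO served as controls. Alamar Blue fluorescence was read at ex 550/em 590 nm, and EC50 was derived from it.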

[2] = tested on: Trypanosoma brucei gambiense; assay: Antitrypanosomal activity against bloodstream form of Trypanosoma brucei gambiense ELIANE after 72 hrs by alamar blue assay; assay type: functional, organism-based; in short: as §1
[3] = Selectivity index, ratio of CC50 for african green monkey Vero cells to EC50 for Trypanosoma brucei rhodesiense EATRO3; assay type: toxicity, cell-based; conditions: read-out: Ratio CC50/EC50
In short: (§2)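 Vero cells were grown in DMEM with 10% heat-inactivated FBS and seeded at 5 × 10^4 cells/ml. They were exposed to 4–35 (units as printed unclear) compound concentrations for 72 h at 37 °C and 5% CO2. CC50 came from Alamar Blue fluorescence (ex 550/em 590 nm). SI = CC50 (Vero) / EC50 (parasite, 72 h Alamar Blue assay).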

[4] = Selectivity index, ratio of CC50 for african green monkey Vero cells to EC50 for Trypanosoma brucei gambiense ELIANE; assay type: toxicity, cell-based; conditions: read-out: Ratio CC50/EC50; in short: as §2
[5] = tested on: Trypanosoma brucei rhodesiense; assay: Antitrypanosomal activity against bloodstream form of Trypanosoma brucei rhodesiense EATRO3 assessed as alteration of flagellar pocket at […] after 24 hrs by microscopic analysis; assay type: functional, organism-based
In short: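 Live bloodstream-form T. b. rhodesiense EATRO3, cultured in HMI-9 with 20% heat-inactivated FBS at 37 °C and 5% CO2, were treated for 24 h. Flagellar pocket morphology was imaged with Nomarski optics and compared against untreated parasites.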

Structure (SMILES)	EC50 [1]	selectivity ratio [3]	also measured
N=C(N)c1ccc(OCCCCCOc2ccc(C(=N)N)cc2)cc1	0.0037 µM		
CCCCCCCCCCCCCCC(CNCCCCCC)NC(=O)OC(C)(C)C (racemic)	> 2.5 µM		
CCCCCCCCCCCCCCC(CNC(=O)CCC(=O)O)NC(=O)OC(C)(C)C (racemic)	> 2.5 µM		
CCCCCCCCCCC(CO)NCC (racemic)	1.09 µM		
CCCCCCCCCCCCCCCCC(CO)NCC (racemic)	0.584 µM	27.7	EC50 [2]: 0.451 µM; selectivity ratio [4]: 35.9; Activity [5]: Active
CCCCCCCCCCCCCCC(O)CNCCCCCC (racemic)	> 2.5 µM		
CCCCCCCCCCCCCCC(O)CNC(C)C (racemic)	0.436 µM	27.1	EC50 [2]: 0.329 µM; selectivity ratio [4]: 35.8; Activity [5]: Active
CCCCCCCCCCCCCCC(O)CN(CC)CC (racemic)	2 µM	19.9	
CCCCCCCCCCCCCCC(O)CN1CCN(C)CC1 (racemic)	0.524 µM	23.7	EC50 [2]: 0.431 µM; selectivity ratio [4]: 28.8; Activity [5]: Active
CCCCCCCCCCCCCCC(O)CN1CCN(CCCC)CC1 (racemic)	1.78 µM		
CCCCCCCCCCCCCCC(O)CN1CCOCC1 (racemic)	> 2.5 µM		
CCCCCCCCCCCCCCC(CO)NCCCC (racemic)	0.817 µM		
CCCCCCCCCCCCCCC(CNCC)NC(=O)OC(C)(C)C (racemic)	0.704 µM	38.8	
CCCCCCCCCCCCCCC(N)CO (racemic)	> 2.5 µM		
CCCCCCCCCCCCCCC(COCc1ccccc1)NC(=O)CCC(=O)O (racemic)	> 2.5 µM		
CCCCCCCCCCCCCCC(CO)N(CC)CC (racemic)	0.722 µM		
CCCCCCCCCCCCCCC(O)CNC1CCCCC1 (racemic)	0.79 µM		
CCCCCCCCCCCCCCC(CN)NC(=O)OC(C)(C)C (racemic)	0.961 µM	17	
CCCCCCCCCCCCCCC(CO)NCC (racemic)	1.14 µM	39.1	
CCCCCCCCCCCCCCC(N)CNCC(=O)O (racemic)	> 2.5 µM		
CCCCCCCCCCCCCCC(CO)NC(=O)CCCC(=O)O (racemic)	> 2.5 µM		
Cc1ccc(C(=O)Nc2ccc(S(=O)(=O)O)c3cc(S(=O)(=O)O)cc(S(=O)(=O)O)c23)cc1NC(=O)c1cccc(NC(=O)Nc2cccc(C(=O)Nc3cc(C(=O)Nc4ccc(S(=O)(=O)O)c5cc(S(=O)(=O)O)cc(S(=O)(=O)O)c45)ccc3C)c2)c1 [SURAMIN]	0.185 µM		
